How the values were obtained:
[1] = Antagonistic activity against HOXA1-PBX1/DNA complex formation by electrophoretic mobility shift assay; format: functional
Summary of the method: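 Recombinant mouse HOXA1 192–288 and mouse/human PBX1 233–319 (2.5 ng each) preincubated 15 min at 4 °C in HEPES pH 7.9 binding buffer with 135 mM NaCl, poly dIdC and inhibitor in DMSO, then 30 min at ~22 °C with 32P-labeled Klenow-extended annealed oligonucleotide probe. Run on 4% polyacrylamide gel in TBE, autoradiographed; IC50 from averaged densitometry of multiple gels; screened initially at 300 μM.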

[2] = target: POU domain, class 3, transcription factor 2 (Mus musculus) (UniProt P31360); experiment: Antagonistic activity against BRN2/DNA interaction by electrophoretic mobility shift assay
[3] = target: POU domain, class 3, transcription factor 3 (Mus musculus) (UniProt P31361); experiment: Antagonistic activity against BRN1/DNA interaction by electrophoretic mobility shift assay
POU domain, class 3, transcription factor 3 (Mus musculus), sequence (P31361 whole entry, looked up, the tested form may be a part): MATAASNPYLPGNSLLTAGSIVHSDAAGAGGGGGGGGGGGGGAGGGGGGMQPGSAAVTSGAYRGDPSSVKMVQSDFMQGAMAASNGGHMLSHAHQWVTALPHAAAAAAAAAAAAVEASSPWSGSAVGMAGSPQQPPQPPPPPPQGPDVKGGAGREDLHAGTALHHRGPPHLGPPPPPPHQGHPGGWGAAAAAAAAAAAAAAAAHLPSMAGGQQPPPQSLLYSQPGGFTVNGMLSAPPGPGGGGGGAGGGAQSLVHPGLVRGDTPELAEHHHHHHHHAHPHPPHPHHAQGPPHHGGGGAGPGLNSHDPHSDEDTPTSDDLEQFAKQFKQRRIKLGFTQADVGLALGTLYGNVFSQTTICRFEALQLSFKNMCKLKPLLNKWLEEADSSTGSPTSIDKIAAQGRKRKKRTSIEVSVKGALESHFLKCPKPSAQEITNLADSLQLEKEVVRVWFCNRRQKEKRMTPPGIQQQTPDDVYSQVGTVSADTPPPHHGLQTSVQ

POU domain, class 3, transcription factor 2 (Mus musculus), sequence (P31360 whole entry, looked up, the tested form may be a part): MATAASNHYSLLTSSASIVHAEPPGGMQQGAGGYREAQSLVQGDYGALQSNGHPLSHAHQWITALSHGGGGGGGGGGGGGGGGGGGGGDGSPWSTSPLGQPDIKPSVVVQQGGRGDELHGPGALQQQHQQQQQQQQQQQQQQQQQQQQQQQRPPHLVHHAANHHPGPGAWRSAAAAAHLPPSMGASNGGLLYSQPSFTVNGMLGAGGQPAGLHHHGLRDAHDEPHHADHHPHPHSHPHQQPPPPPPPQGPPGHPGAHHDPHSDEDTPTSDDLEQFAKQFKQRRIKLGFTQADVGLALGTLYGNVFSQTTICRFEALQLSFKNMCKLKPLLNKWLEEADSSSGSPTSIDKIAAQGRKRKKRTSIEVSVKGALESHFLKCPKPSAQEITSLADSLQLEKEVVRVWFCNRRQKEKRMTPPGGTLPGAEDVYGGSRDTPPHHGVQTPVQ

Compound | IC50 [1] | IC50 [2] | IC50 [3]
O=C(COc1ccc(C(=O)Nc2cccc(F)c2)c2ccccc12)NCCOCc1ccccc1 | > 300 µM | – | –
Cc1ccc(NC(=O)COc2ccc(C(=O)Nc3cccc(F)c3)c3ccccc23)c(C)c1 | > 300 µM | – | –
COc1cc(CNC(=O)COc2ccc(C(=O)Nc3cccc(F)c3)c3ccccc23)cc(OC)c1 | > 300 µM | – | –
COc1ccc(NC(=O)COc2ccc(C(=O)Nc3cccc(F)c3)c3ccccc23)cc1 | 161 µM | – | –
COc1ccc(OC)c(NC(=O)COc2ccc(C(=O)Nc3cccc(F)c3)c3ccccc23)c1 | > 300 µM | – | –
O=C(Nc1cccc(F)c1)c1ccc(OCC(=O)N2CCOCC2)c2ccccc12 | > 300 µM | – | –
O=C(COc1ccc(C(=O)Nc2cccc(F)c2)c2ccccc12)Nc1ccc(F)cc1 | 293 µM | – | –
COc1ccc(NC(=O)COc2ccc(C(=O)Nc3cccc(F)c3)c3ccccc23)cc1OC | 464 µM | – | –
O=C(COc1ccc(C(=O)Nc2cccc(F)c2)c2ccccc12)Nc1ccc(O)cc1 | 65 µM | 138 µM | 124 µM
COc1cc(NC(=O)COc2ccc(C(=O)Nc3cccc(F)c3)c3ccccc23)cc(OC)c1 | > 300 µM | – | –
O=C(COc1ccc(C(=O)Nc2cccc(F)c2)c2ccccc12)Nc1ccccc1F | 433 µM | – | –
O=C(COc1ccc(C(=O)Nc2cccc(F)c2)c2ccccc12)Nc1cccc(F)c1 | > 300 µM | – | –
COc1ccccc1NC(=O)COc1ccc(C(=O)Nc2cccc(F)c2)c2ccccc12 | 718 µM | – | –
COc1cccc(NC(=O)COc2ccc(C(=O)Nc3cccc(F)c3)c3ccccc23)c1 | 580 µM | – | –
O=C(COc1ccc(C(=O)Nc2cccc(F)c2)c2ccccc12)Nc1cccc(O)c1 | 86 µM | 148 µM | 142 µM

Now from value to molecule:

IC50 [1] | IC50 [2] | IC50 [3] | Compound
272 µM | – | – | NC(=O)COc1ccc(C(=O)Nc2cccc(F)c2)c2ccccc12
> 300 µM | – | – | CN(C)C(=O)COc1ccc(C(=O)Nc2cccc(F)c2)c2ccccc12
278 µM | – | – | CCCNC(=O)COc1ccc(C(=O)Nc2cccc(F)c2)c2ccccc12
254 µM | – | – | O=C(COc1ccc(C(=O)Nc2cccc(F)c2)c2ccccc12)Nc1ccccc1
200 µM | – | – | CCNC(=O)COc1ccc(C(=O)Nc2cccc(F)c2)c2ccccc12
272 µM | – | – | CC(C)NC(=O)COc1ccc(C(=O)Nc2cccc(F)c2)c2ccccc12
> 300 µM | – | – | CCOC(=O)CNC(=O)COc1ccc(C(=O)Nc2cccc(F)c2)c2ccccc12
173 µM | > 10000 µM | 810 µM | O=C(COc1ccc(C(=O)Nc2cccc(F)c2)c2ccccc12)NC1CC1
> 300 µM | – | – | O=C(COc1ccc(C(=O)Nc2cccc(F)c2)c2ccccc12)NCCO
111 µM | 204 µM | 162 µM | O=C(COc1ccc(C(=O)Nc2cccc(F)c2)c2ccccc12)NCC(F)(F)F
331 µM | – | – | C#CCNC(=O)COc1ccc(C(=O)Nc2cccc(F)c2)c2ccccc12
> 300 µM | – | – | O=C(O)CNC(=O)COc1ccc(C(=O)Nc2cccc(F)c2)c2ccccc12
> 300 µM | – | – | NNC(=O)COc1ccc(C(=O)Nc2cccc(F)c2)c2ccccc12
> 300 µM | – | – | CC(C)(C)NC(=O)COc1ccc(C(=O)Nc2cccc(F)c2)c2ccccc12
> 300 µM | – | – | CNC(=O)COc1ccc(C(=O)Nc2cccc(F)c2)c2ccccc12
298 µM | – | – | CC(C)CNC(=O)COc1ccc(C(=O)Nc2cccc(F)c2)c2ccccc12
> 300 µM | – | – | CN(C)CCNC(=O)COc1ccc(C(=O)Nc2cccc(F)c2)c2ccccc12
